Laboratory results published in ChEMBL document CHEMBL1137008, “Cancer preventive agents 9. Betulinic acid derivatives as potent cancer chemopreventive agents” (Bioorg Med Chem Lett, 2009).

Columns and labels:
[1] = Cytotoxicity against human Raji cells assessed as cell viability at 500 molar ratio after 48 hrs by trypan blue staining method; assay type: cell-based; conditions: read-out: Activity
In short: (§1)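 Raji cells (EBV genome-carrying, Burkitt's lymphoma) grown in RPMI-1640 with 10% FBS; incubated 48 h at 37 °C with 4 mM n-butyric acid, 32 pM TPA and test compound in DMSO at stated compound/TPA molar ratio; viability determined by Trypan blue staining.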

Raji [2] = test: Inhibition of TPA-induced EBV-early antigen activation in human Raji cells assessed as EA induction at 10 molar ratio after 48 hrs relative to TPA; assay type: cell-based; design: scale not given: the % may be the effect or the level left; conditions: human gammaherpesvirus 4
In short: (§2)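 Raji cells (virus non-producer, spontaneous EA activation <0.1%) incubated 48 h at 37 °C with 4 mM n-butyric acid plus 32 pM TPA and compound in DMSO; smears stained by indirect immunofluorescence with NPC patient EBV-EA-positive serum, ≥500 cells counted; EA-positive cells expressed relative to butyrate+TPA control (100%); triplicates; IC50 as mol ratio to 32 pmol TPA.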

Raji [3] = test: Inhibition of TPA-induced EBV-early antigen activation in human Raji cells assessed as EA induction at 1000 molar ratio after 48 hrs relative to TPA; assay type: cell-based; design: scale not given: the % may be the effect or the level left; conditions: human gammaherpesvirus 4; in short: as §2
[4] = Cytotoxicity against human Raji cells assessed as cell viability at 100 molar ratio after 48 hrs by trypan blue staining method; assay type: cell-based; conditions: read-out: Activity; in short: as §1
[5] = Cytotoxicity against human Raji cells assessed as cell viability at 1000 molar ratio after 48 hrs by trypan blue staining method; assay type: cell-based; conditions: read-out: Activity; in short: as §1
[6] = Inhibition of TPA-induced EBV-early antigen activation in human Raji cells assessed as EA induction after 48 hrs relative to TPA; assay type: cell-based, human gammaherpesvirus 4; in short: as §2
Raji [7] = test: Inhibition of TPA-induced EBV-early antigen activation in human Raji cells assessed as EA induction at 500 molar ratio after 48 hrs relative to TPA; assay type: cell-based; design: scale not given: the % may be the effect or the level left; conditions: human gammaherpesvirus 4; in short: as §2
[8] = Cytotoxicity against human Raji cells assessed as cell viability at 10 molar ratio after 48 hrs by trypan blue staining method; assay type: cell-based; conditions: read-out: Activity; in short: as §1
Raji [9] = test: Inhibition of TPA-induced EBV-early antigen activation in human Raji cells assessed as EA induction at 100 molar ratio after 48 hrs relative to TPA; assay type: cell-based; design: scale not given: the % may be the effect or the level left; conditions: human gammaherpesvirus 4; in short: as §2

Which results are given for `C=C(C)[C@@H]1CC[C@]2(C(=O)O)CC[C@]3(C)[C@H](CC[C@@H]4[C@@]5(C)CC[C@H](OC(=O)CCC/C=C\C/C=C\C/C=C\C/C=C\C/C=C\CC)C(C)(C)[C@@H]5CC[C@]43C)[C@@H]12`?
viability at 48 h, 500 molar ratio [1]: > 80%; Activity (Raji [2]): 100%; Activity (Raji [3]): 15.3%; viability at 48 h, 100 molar ratio [4]: > 80%; viability at 48 h, 1000 molar ratio [5]: 60%; IC50 [6]: 523 molar ratio; Activity (Raji [7]): 50.4%; viability at 48 h, 10 molar ratio [8]: > 80%; Activity (Raji [9]): 80.1%

For `C=C(C)[C@@H]1CC[C@]2(C(=O)O)CC[C@]3(C)[C@H](CC[C@@H]4[C@@]5(C)CC(=O)C(C)(C)[C@@H]5CC[C@]43C)[C@@H]12`, which viability at 48 h, 500 molar ratio [1] is on record?
Its viability at 48 h, 500 molar ratio is greater than 80%.

And the Activity (Raji [2])?
Its Activity is 100%.

What about the Activity (Raji [3]) of the same molecule?
The Activity was 10.1%.

What about the viability at 48 h, 100 molar ratio [4] of the same molecule?
Its viability at 48 h, 100 molar ratio is greater than 80%.

What about the viability at 48 h, 1000 molar ratio [5] of the same molecule?
The viability at 48 h, 1000 molar ratio was 60%.

And the IC50 [6]?
The IC50 was 442 molar ratio.

And the Activity (Raji [7])?
Its Activity is 36.4%.

And the viability at 48 h, 10 molar ratio [8]?
Its viability at 48 h, 10 molar ratio is greater than 80%.

What about the Activity (Raji [9]) of the same molecule?
Its Activity is 74.3%.

What does the source list for `COc1cc(/C=C/C(=O)CC(=O)/C=C/c2ccc(O)c(OC)c2)ccc1O` [CURCUMIN]?
viability at 48 h, 500 molar ratio [1]: > 80%; Activity (Raji [2]): 100%; Activity (Raji [3]): 0%; viability at 48 h, 100 molar ratio [4]: > 80%; viability at 48 h, 1000 molar ratio [5]: 60%; IC50 [6]: 341 molar ratio; Activity (Raji [7]): 22.8%; viability at 48 h, 10 molar ratio [8]: > 80%; Activity (Raji [9]): 81.7%

What does the source list for `C=C(C)[C@@H]1CC[C@]2(C(=O)O)CC[C@]3(C)[C@H](CC[C@@H]4[C@@]5(C)CC[C@H](OC(=O)CCC/C=C\C/C=C\C/C=C\C/C=C\CCCCC)C(C)(C)[C@@H]5CC[C@]43C)[C@@H]12`?
viability at 48 h, 500 molar ratio [1]: > 80%; Activity (Raji [2]): 100%; Activity (Raji [3]): 12.3%; viability at 48 h, 100 molar ratio [4]: > 80%; viability at 48 h, 1000 molar ratio [5]: 60%; IC50 [6]: 482 molar ratio; Activity (Raji [7]): 46.1%; viability at 48 h, 10 molar ratio [8]: > 80%; Activity (Raji [9]): 79%

With `C=C(C)[C@@H]1CC[C@]2(C(=O)O)CC[C@]3(C)[C@H](CC[C@@H]4[C@@]5(C)CC[C@H](OC(=O)C[C@H](C)CO)C(C)(C)[C@@H]5CC[C@]43C)[C@@H]12` as the molecule, how does the viability at 48 h, 500 molar ratio [1] read?
The viability at 48 h, 500 molar ratio was greater than 80%.

What about the Activity (Raji [2]) of the same molecule?
The Activity was 93.1%.

And the Activity (Raji [3])?
Its Activity is 0%.

What about the viability at 48 h, 100 molar ratio [4] of the same molecule?
Its viability at 48 h, 100 molar ratio is greater than 80%.

And the viability at 48 h, 1000 molar ratio [5]?
Its viability at 48 h, 1000 molar ratio is 70%.

And the IC50 [6]?
The IC50 was 303 molar ratio.

And the Activity (Raji [7])?
The Activity was 29.3%.

What about the viability at 48 h, 10 molar ratio [8] of the same molecule?
The viability at 48 h, 10 molar ratio was greater than 80%.

And the Activity (Raji [9])?
Its Activity is 70.1%.

What does the source list for `C=C(C)[C@@H]1CC[C@]2(C(=O)O)CC[C@]3(C)[C@H](CC[C@@H]4[C@@]5(C)CC[C@H](O)C(C)(C)[C@@H]5CC[C@]43C)[C@@H]12` [BETULINIC ACID]?
viability at 48 h, 500 molar ratio [1]: > 80%; Activity (Raji [2]): 100%; Activity (Raji [3]): 7.9%; viability at 48 h, 100 molar ratio [4]: > 80%; viability at 48 h, 1000 molar ratio [5]: 60%; IC50 [6]: 403 molar ratio; Activity (Raji [7]): 37.2%; viability at 48 h, 10 molar ratio [8]: > 80%; Activity (Raji [9]): 75.1%

For `C=C(C)[C@@H]1CC[C@]2(C(=O)O)CC[C@]3(C)[C@H](CC[C@@H]4[C@@]5(C)CC[C@H](OC(=O)C[C@@H](C)C(=O)O)C(C)(C)[C@@H]5CC[C@]43C)[C@@H]12`, which viability at 48 h, 500 molar ratio [1] is on record?
The viability at 48 h, 500 molar ratio was greater than 80%.

And the Activity (Raji [2])?
Its Activity is 94.7%.

What about the Activity (Raji [3]) of the same molecule?
The Activity was 0%.

And the viability at 48 h, 100 molar ratio [4]?
Its viability at 48 h, 100 molar ratio is greater than 80%.

And the viability at 48 h, 1000 molar ratio [5]?
Its viability at 48 h, 1000 molar ratio is 60%.

And the IC50 [6]?
The IC50 was 309 molar ratio.

What about the Activity (Raji [7]) of the same molecule?
Its Activity is 31.8%.

And the viability at 48 h, 10 molar ratio [8]?
The viability at 48 h, 10 molar ratio was greater than 80%.

What about the Activity (Raji [9]) of the same molecule?
The Activity was 71.2%.

Which results are given for `C=C(C)[C@@H]1CC[C@]2(C(=O)O)CC[C@]3(C)[C@H](CC[C@@H]4[C@@]5(C)CC[C@H](OC(=O)CC/C=C\C/C=C\C/C=C\C/C=C\C/C=C\C/C=C\CC)C(C)(C)[C@@H]5CC[C@]43C)[C@@H]12`?
viability at 48 h, 500 molar ratio [1]: > 80%; Activity (Raji [2]): 100%; Activity (Raji [3]): 17%; viability at 48 h, 100 molar ratio [4]: > 80%; viability at 48 h, 1000 molar ratio [5]: 60%; IC50 [6]: 546 molar ratio; Activity (Raji [7]): 53.8%; viability at 48 h, 10 molar ratio [8]: > 80%; Activity (Raji [9]): 83.2%

Which results are given for `C=C(C)[C@@H]1CC[C@]2(C(=O)O)CC[C@]3(C)[C@H](CC[C@@H]4[C@@]5(C)CC[C@H](OC(=O)CCCCCCC/C=C\CCCCCCCC)C(C)(C)[C@@H]5CC[C@]43C)[C@@H]12`?
viability at 48 h, 500 molar ratio [1]: > 80%; Activity (Raji [2]): 92.5%; Activity (Raji [3]): 4.8%; viability at 48 h, 100 molar ratio [4]: > 80%; viability at 48 h, 1000 molar ratio [5]: 60%; IC50 [6]: 344 molar ratio; Activity (Raji [7]): 33.7%; viability at 48 h, 10 molar ratio [8]: > 80%; Activity (Raji [9]): 72.4%
